According to ChEMBL document CHEMBL4706672 (J Med Chem, 2021):
Activity calls are given as the source filed them. No cut-off for these calls is given here.

Assays:
[1] = system: BXPC-3; test: Antiproliferative activity against human BxPC-3 cells assessed as reduction in cell viability incubated for 3 days by MTT assay; format: functional, cell-based; conditions: BXPC-3, 72 h
[2] = system: MIA PaCa-2; test: Antiproliferative activity against human MIA PaCa-2 cells assessed as reduction in cell viability incubated for 3 days by MTT assay; format: functional, cell-based; conditions: MIA PaCa-2, 72 h
Procedure, shortened: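 MTT assay. Cells were seeded at 3000–6000/well and incubated overnight, then exposed to compound or DMSO vehicle for 3 days in RPMI-1640 or DMEM with 10% FBS at 37 °C, 5% CO2. MTT (3 mg/ml) was added for 3 h at 37 °C, formazan was dissolved in DMSO and absorbance read at 570 nm. IC50 from three independent experiments, mean ± SD.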

[3] = system: HEK293; test: Antiproliferative activity against human HEK293 cells assessed as reduction in cell viability incubated for 24 hrs by MTT assay; format: functional, cell-based; conditions: HEK293, 24 h
Procedure, shortened: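 HEK-293 cells were treated with compound for 24 h, in parallel with the luciferase reporter assay. Viability was read by MTT absorbance at 570 nm, and IC50 was taken from three independent experiments.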

[4] = molecular target: Signal transducer and activator of transcription 3 (Homo sapiens) (UniProt P40763); test: Inhibition of STAT3 phosphorylation in human BxPC-3 cells at 5 uM after 16 hrs by western blot analysis; format: cell-based
Procedure, shortened: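 Cells were seeded in 6-well plates (BxPC-3 500 × 10^3, MIA PaCa-2 200 × 10^3 cells/well) and exposed to compound for 16 h. Lysis was at 4 °C by sonication in Tris/NaCl/Triton/SDS buffer, pH 7.4, with protease and phosphatase inhibitors. Lysates were run on SDS-PAGE, transferred to PVDF and probed for STAT3, pSTAT3 and NQO1 with GAPDH as loading control. Immunoblots were imaged on an Odyssey system.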

[5] = molecular target: T1, Protein cereblon/Signal transducer and activator of transcription 3 (Homo sapiens, UniProt P40763+Q96SW2); test: Protac activity at CRBN/STAT3 in human BxPC-3 cells assessed as effect on STAT3 expression level at 0.1 to 5 uM incubated for 16 hrs by western blot analysis; format: cell-based; conditions: dose 0.1-5 µM
Procedure, shortened: (§1)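 BxPC-3 cells seeded at 500 × 10^3 per well in 6-well plates, treated 16 h. Sonication lysis at 4 °C in Tris/NaCl/Triton/SDS buffer pH 7.4 with protease and phosphatase inhibitors, BCA protein assay, SDS-PAGE, PVDF transfer. Probed for STAT3, pSTAT3 and NQO1 with GAPDH loading control; fluorescent secondary detection.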
Target sequence in this assay (P40763 2-770 limits assumed): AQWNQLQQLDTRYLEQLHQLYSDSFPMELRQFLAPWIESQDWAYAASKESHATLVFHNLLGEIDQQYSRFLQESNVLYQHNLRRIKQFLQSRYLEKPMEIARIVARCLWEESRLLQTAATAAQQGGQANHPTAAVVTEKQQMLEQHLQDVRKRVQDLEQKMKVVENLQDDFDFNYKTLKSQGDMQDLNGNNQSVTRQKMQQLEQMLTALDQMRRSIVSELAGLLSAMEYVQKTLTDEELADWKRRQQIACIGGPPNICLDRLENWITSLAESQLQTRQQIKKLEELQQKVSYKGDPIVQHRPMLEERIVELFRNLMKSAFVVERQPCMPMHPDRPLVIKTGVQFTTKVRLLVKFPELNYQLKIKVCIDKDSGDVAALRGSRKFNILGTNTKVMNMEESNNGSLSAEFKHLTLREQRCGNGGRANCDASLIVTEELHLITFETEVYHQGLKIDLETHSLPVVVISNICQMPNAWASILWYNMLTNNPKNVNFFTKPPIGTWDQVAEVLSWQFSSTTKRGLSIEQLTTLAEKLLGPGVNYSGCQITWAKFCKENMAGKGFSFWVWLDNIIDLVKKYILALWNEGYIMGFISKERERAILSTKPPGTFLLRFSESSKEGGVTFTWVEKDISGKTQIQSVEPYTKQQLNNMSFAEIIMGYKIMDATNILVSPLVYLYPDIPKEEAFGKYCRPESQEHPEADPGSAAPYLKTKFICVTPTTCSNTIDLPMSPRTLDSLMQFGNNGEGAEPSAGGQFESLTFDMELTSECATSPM
Target sequence in this assay (Q96SW2 whole entry partner): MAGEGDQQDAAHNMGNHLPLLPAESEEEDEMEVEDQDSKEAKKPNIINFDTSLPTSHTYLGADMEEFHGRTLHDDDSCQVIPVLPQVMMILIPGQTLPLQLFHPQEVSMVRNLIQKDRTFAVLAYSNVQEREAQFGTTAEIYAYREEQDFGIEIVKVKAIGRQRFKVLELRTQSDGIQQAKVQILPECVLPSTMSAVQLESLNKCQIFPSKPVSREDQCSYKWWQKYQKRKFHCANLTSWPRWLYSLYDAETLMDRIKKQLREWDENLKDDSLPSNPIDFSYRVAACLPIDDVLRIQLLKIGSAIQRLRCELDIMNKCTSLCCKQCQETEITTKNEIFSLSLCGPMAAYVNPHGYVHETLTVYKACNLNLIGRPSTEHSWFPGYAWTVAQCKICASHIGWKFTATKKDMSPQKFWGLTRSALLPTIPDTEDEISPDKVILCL

[6] = molecular target: NAD(P)H dehydrogenase [quinone] 1 (Homo sapiens) (UniProt P15559); test: Binding affinity to NQO1 in human BxPC-3 cells assessed as thermal stability by measuring shift in melting temperature at 100 uM measured after 1 hr by cellular thermal shift assay; format: cell-based
[7] = system: BXPC-3; test: Antiproliferative activity against ZFP91 knockdown human BxPC-3 cells assessed as reduction in cell viability incubated for 48 hrs by MTT assay; format: functional, cell-based; conditions: BXPC-3, 48 h
Procedure, shortened: (§2)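 BxPC-3 cells were transfected with ZFP91 siRNA or scrambled control siRNA using Lipofectamine RNAiMAX in Opti-MEM, 5 pmol siRNA per complex. Compound was added together with the siRNA complex.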

[8] = molecular target: Protein cereblon/E3 ubiquitin-protein ligase ZFP91 (Homo sapiens, UniProt Q96SW2+Q96JP5); test: Protac activity at CRBN/ZFP91 in human BxPC-3 cells assessed as induction of ZF91 degradation at upto 3 uM incubated for 16 hrs by western blot analysis; format: cell-based; conditions: dose microM <=3, time 16.0 hrs
Procedure, shortened: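 BxPC-3 cells treated for 4, 16 or 24 h across a concentration series. ZFP91 immunoblotted against GAPDH; bands quantified by densitometry, DC50 calculated from dose-response curves of the densitometry.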

[9] = system: BXPC-3; test: Reduction in NQO1 levels in human BxPC-3 cells at 2 uM incubated for 16 hrs by western blot analysis; format: functional, cell-based; procedure, shortened: as §1
[10] = molecular target: T1, Protein cereblon/Signal transducer and activator of transcription 3; test: Protac activity at CRBN/STAT3 in human BxPC-3 cells assessed as decrease in STAT3 expression level after 12 hrs by western blot analysis; format: cell-based
Target sequence in this assay (P40763 whole entry): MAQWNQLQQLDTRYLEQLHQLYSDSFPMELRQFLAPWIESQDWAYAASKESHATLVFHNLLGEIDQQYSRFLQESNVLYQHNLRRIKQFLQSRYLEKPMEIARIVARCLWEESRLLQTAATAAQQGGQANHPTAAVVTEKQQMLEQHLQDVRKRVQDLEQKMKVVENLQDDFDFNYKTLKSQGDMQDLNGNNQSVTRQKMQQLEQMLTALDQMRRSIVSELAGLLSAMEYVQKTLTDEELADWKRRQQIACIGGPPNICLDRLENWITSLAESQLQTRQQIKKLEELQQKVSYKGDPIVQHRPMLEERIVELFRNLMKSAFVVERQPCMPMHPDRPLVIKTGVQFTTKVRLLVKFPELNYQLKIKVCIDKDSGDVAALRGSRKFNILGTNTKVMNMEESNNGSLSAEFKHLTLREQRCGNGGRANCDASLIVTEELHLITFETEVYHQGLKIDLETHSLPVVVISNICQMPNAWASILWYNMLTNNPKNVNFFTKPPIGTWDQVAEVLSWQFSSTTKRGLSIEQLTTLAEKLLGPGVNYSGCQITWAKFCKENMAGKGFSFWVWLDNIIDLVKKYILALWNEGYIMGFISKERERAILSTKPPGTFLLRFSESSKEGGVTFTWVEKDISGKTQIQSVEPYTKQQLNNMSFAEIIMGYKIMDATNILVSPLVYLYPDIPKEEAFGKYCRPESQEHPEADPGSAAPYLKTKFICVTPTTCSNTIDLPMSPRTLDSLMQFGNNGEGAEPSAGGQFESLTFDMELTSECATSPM
Target sequence in this assay (Q96SW2 whole entry): as the sequence (Q96SW2 whole entry partner) above

[11] = system: BXPC-3; test: Binding affinity to PDI in human BxPC-3 cells assessed as thermal stability by measuring shift in melting temperature at 100 uM measured after 1 hr by cellular thermal shift assay; format: cell-based
[12] = system: BXPC-3; test: Inhibition of colony formation in human BxPC-3 cells assessed as reduction in colony formation at 0.06 to 0.5 uM incubated for 7 to 10 days in presence of NQO1 inhibitor dicoumarol; conditions: dose 0.06-0.5 µM
[13] = system: BXPC-3; test: Antiproliferative activity against human BxPC-3 cells harboring ZFP91siRNA assessed as reduction in cell viability incubated for 48 hrs by MTT assay; format: functional, cell-based; conditions: BXPC-3, 48 h; procedure, shortened: as §2

NAD(P)H dehydrogenase [quinone] 1 (Homo sapiens), sequence (P15559 whole entry): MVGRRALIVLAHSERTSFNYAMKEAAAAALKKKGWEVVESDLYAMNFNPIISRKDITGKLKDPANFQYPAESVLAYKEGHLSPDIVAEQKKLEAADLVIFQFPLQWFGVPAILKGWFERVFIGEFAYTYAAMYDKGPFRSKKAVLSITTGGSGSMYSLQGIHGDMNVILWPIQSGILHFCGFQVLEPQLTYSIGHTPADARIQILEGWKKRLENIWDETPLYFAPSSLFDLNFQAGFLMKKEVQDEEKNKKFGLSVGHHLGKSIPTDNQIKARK
Signal transducer and activator of transcription 3 (Homo sapiens), sequence (P40763 whole entry): as the sequence (P40763 whole entry) above
Protein cereblon/E3 ubiquitin-protein ligase ZFP91, sequence (Q96JP5 2-570 partner limits assumed): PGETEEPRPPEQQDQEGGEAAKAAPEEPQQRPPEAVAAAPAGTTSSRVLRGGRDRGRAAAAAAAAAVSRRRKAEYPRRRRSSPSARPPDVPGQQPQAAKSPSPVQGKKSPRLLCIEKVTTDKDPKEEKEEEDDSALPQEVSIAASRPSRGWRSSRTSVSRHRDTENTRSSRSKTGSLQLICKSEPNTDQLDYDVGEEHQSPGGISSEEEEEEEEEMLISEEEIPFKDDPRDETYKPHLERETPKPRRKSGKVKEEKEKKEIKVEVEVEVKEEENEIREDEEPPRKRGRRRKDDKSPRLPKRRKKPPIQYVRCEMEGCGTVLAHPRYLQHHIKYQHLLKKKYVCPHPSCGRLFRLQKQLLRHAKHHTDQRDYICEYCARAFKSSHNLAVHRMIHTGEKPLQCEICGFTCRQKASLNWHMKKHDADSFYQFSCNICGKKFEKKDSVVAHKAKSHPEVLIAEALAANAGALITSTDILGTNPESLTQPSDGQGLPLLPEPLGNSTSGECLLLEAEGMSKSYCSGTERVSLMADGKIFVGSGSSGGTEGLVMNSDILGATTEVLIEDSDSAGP
Protein cereblon/E3 ubiquitin-protein ligase ZFP91, sequence (Q96SW2 whole entry): as the sequence (Q96SW2 whole entry partner) above

| SMILES | IC50 [1] | IC50 [2] | IC50 [3] | other results |
| --- | --- | --- | --- | --- |
| Nc1cccc2c1C(=O)N(C1CCC(=O)NC1=O)C2=O (stereo not given) [POMALIDOMIDE] | > 30 µM | > 30000 nM |  |  |
| O=C1CCC(N2Cc3c(NCCOCCOCCNC(=O)c4cc5c(o4)C(=O)c4ccccc4C5=O)cccc3C2=O)C(=O)N1 (stereo not given) |  | 13700 nM | > 30 µM |  |
| O=C1CCC(N2C(=O)c3cccc(NCCOCCOCCOCCOCCNC(=O)c4cc5c(o4)C(=O)c4ccccc4C5=O)c3C2=O)C(=O)N1 (stereo not given) | 10.1 µM | 4400 nM | > 10 µM |  |
| O=C1CCC(N2C(=O)c3cccc(OCCOCCOCCNC(=O)c4cc5c(o4)C(=O)c4ccccc4C5=O)c3C2=O)C(=O)N1 (stereo not given) | 8.2 µM | 3800 nM |  |  |
| Cc1ncsc1-c1ccc(CNC(=O)[C@@H]2C[C@@H](O)CN2C(=O)[C@@H](NC(=O)COCCOCCNC(=O)c2cc3c(o2)C(=O)c2ccccc2C3=O)C(C)(C)C)cc1 | > 30 µM | 14500 nM | > 30 µM |  |
| O=C1CCC(N2C(=O)c3cccc(NCCN4CCN(CCNC(=O)c5cc6c(o5)C(=O)c5ccccc5C6=O)CC4)c3C2=O)C(=O)N1 (stereo not given) | 25.6 µM | 18100 nM |  |  |
| Cc1ncsc1-c1ccc(CNC(=O)[C@@H]2C[C@@H](O)CN2C(=O)[C@@H](NC(=O)COCCNC(=O)c2cc3c(o2)C(=O)c2ccccc2C3=O)C(C)(C)C)cc1 | > 30 µM | 15800 nM | > 30 µM |  |

Stronger by IC50 [2], values ahead:

| IC50 [1] | IC50 [2] | SMILES | IC50 [3] | other results |
| --- | --- | --- | --- | --- |
| 4.2 µM | 3000 nM | O=C1CCC(N2C(=O)c3cccc(NCCCCCCNC(=O)c4cc5c(o4)C(=O)c4ccccc4C5=O)c3C2=O)C(=O)N1 (stereo not given) |  |  |
| 3.4 µM | 2700 nM | CN1C(=O)CCC(N2C(=O)c3cccc(NCCCCCC4CCN(CCNC(=O)c5cc6c(o5)C(=O)c5ccccc5C6=O)CC4)c3C2=O)C1=O (stereo not given) | > 30 µM | inhibition [4]: Active; Activity [5]: inactive |
| 3.5 µM | 2700 nM | O=C1CCC(N2C(=O)c3cccc(NCCCNC(=O)c4cc5c(o4)C(=O)c4ccccc4C5=O)c3C2=O)C(=O)N1 (stereo not given) |  |  |
| 4.5 µM | 2100 nM | O=C1CCC(N2C(=O)c3cccc(NCCOCCOCCOCCNC(=O)c4cc5c(o4)C(=O)c4ccccc4C5=O)c3C2=O)C(=O)N1 (stereo not given) | 11.2 µM |  |
| 3.2 µM | 1800 nM | O=C1CCC(N2C(=O)c3cccc(NCCCCCNC(=O)c4cc5c(o4)C(=O)c4ccccc4C5=O)c3C2=O)C(=O)N1 (stereo not given) | > 10 µM |  |
| 1.4 µM | 1200 nM | CC(=O)c1cc2c(o1)C(=O)c1ccccc1C2=O [NAPABUCASIN] | 10.4 µM | Activity [6]: Active; IC50 [7]: 1800 nM; Activity [8]: inactive; inhibition [9]: Active; DC50 [10]: 2100 nM; Activity [11]: Active; inhibition [12]: Active; IC50 [13]: 1300 nM |
| 1.1 µM | 1100 nM | O=C1CCC(N2C(=O)c3cccc(NCCC4CCN(CCNC(=O)c5cc6c(o5)C(=O)c5ccccc5C6=O)CC4)c3C2=O)C(=O)N1 (stereo not given) |  |  |
